From ChEMBL document CHEMBL4325904 (Eur J Med Chem, 2019) come the findings set out here.

Molecules are shown by their SMILES. Active and inactive are the calls of the source. The calls are words filed in the database; no cut-off is given here.

One series concerns Kasumi 1. As to the kind of experiment: Antiproliferative activity against human Kasumi-1 cells after 72 hrs by resazurin dye-based assay. The format is functional, cell-based. The settings on record: Kasumi 1, 72 h. Summed up:
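KASUMI-1 cells incubated with compounds for 72 hr; viability read with resazurin reagent. IC50 taken as the mean of three experiments, each run in duplicate.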
A general note: The colour change of resazurin is a common sign of viable cells or microbes.

In the next series the test system is Danio rerio. As to the kind of experiment: Antiangiogenic activity in zebrafish embryo assessed as effect on blood vessel development at 10 uM administered from 24 to 50 hrs post fertilization for 24 hrs and measured after 72 hrs by alkaline phosphatase assay. The format is functional, organism-based. Summed up:
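Zebrafish embryos exposed at 10 µM from 24–50 hpf alongside vehicle-only controls; at 72 hpf embryos stained with alkaline phosphatase to visualise blood vessels.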

A further series deals with Histone deacetylase 1 (Homo sapiens, UniProt Q13547). Briefly: Inhibition of recombinant full length C-terminal FLAG/His-tagged human HDAC1 (1 to 482 residues) expressed in sf21 cells using RHK-K(Ac)-AMC as substrate by fluorimetric assay.
Chain of Histone deacetylase 1 (Q13547 whole entry, the tested form may be a part): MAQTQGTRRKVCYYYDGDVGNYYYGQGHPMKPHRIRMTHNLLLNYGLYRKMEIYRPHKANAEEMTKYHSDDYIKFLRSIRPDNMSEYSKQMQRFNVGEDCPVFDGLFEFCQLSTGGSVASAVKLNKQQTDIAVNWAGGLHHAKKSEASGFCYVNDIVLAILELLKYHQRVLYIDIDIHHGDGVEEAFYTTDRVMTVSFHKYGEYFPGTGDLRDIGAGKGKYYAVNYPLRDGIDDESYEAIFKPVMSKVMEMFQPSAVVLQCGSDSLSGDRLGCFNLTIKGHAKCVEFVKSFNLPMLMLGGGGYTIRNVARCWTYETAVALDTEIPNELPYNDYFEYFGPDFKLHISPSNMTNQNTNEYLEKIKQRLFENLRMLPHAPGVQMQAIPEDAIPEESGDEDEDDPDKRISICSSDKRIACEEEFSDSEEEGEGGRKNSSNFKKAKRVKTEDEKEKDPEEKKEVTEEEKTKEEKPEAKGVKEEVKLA
In series [1] the target is Histone deacetylase 3/Nuclear receptor corepressor 2 (HDAC3/NCoR2) (Homo sapiens, UniProt O15379). The format is cell-based.
Chain of Histone deacetylase 3/Nuclear receptor corepressor 2 (HDAC3/NCoR2) (O15379 whole entry): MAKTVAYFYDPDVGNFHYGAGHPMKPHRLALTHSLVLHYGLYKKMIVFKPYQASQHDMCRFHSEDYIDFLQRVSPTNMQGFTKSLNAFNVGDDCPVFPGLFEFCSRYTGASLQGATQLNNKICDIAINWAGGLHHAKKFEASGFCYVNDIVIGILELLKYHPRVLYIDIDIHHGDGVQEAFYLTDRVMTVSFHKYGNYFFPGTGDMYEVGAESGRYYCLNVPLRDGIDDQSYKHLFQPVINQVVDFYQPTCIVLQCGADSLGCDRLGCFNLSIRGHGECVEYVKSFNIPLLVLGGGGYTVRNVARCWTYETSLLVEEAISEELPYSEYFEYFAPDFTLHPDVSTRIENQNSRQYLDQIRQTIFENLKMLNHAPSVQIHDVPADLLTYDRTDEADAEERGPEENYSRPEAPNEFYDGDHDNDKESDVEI
Chain of Histone deacetylase 3/Nuclear receptor corepressor 2 (HDAC3/NCoR2) (Q9Y618 whole entry, further chain): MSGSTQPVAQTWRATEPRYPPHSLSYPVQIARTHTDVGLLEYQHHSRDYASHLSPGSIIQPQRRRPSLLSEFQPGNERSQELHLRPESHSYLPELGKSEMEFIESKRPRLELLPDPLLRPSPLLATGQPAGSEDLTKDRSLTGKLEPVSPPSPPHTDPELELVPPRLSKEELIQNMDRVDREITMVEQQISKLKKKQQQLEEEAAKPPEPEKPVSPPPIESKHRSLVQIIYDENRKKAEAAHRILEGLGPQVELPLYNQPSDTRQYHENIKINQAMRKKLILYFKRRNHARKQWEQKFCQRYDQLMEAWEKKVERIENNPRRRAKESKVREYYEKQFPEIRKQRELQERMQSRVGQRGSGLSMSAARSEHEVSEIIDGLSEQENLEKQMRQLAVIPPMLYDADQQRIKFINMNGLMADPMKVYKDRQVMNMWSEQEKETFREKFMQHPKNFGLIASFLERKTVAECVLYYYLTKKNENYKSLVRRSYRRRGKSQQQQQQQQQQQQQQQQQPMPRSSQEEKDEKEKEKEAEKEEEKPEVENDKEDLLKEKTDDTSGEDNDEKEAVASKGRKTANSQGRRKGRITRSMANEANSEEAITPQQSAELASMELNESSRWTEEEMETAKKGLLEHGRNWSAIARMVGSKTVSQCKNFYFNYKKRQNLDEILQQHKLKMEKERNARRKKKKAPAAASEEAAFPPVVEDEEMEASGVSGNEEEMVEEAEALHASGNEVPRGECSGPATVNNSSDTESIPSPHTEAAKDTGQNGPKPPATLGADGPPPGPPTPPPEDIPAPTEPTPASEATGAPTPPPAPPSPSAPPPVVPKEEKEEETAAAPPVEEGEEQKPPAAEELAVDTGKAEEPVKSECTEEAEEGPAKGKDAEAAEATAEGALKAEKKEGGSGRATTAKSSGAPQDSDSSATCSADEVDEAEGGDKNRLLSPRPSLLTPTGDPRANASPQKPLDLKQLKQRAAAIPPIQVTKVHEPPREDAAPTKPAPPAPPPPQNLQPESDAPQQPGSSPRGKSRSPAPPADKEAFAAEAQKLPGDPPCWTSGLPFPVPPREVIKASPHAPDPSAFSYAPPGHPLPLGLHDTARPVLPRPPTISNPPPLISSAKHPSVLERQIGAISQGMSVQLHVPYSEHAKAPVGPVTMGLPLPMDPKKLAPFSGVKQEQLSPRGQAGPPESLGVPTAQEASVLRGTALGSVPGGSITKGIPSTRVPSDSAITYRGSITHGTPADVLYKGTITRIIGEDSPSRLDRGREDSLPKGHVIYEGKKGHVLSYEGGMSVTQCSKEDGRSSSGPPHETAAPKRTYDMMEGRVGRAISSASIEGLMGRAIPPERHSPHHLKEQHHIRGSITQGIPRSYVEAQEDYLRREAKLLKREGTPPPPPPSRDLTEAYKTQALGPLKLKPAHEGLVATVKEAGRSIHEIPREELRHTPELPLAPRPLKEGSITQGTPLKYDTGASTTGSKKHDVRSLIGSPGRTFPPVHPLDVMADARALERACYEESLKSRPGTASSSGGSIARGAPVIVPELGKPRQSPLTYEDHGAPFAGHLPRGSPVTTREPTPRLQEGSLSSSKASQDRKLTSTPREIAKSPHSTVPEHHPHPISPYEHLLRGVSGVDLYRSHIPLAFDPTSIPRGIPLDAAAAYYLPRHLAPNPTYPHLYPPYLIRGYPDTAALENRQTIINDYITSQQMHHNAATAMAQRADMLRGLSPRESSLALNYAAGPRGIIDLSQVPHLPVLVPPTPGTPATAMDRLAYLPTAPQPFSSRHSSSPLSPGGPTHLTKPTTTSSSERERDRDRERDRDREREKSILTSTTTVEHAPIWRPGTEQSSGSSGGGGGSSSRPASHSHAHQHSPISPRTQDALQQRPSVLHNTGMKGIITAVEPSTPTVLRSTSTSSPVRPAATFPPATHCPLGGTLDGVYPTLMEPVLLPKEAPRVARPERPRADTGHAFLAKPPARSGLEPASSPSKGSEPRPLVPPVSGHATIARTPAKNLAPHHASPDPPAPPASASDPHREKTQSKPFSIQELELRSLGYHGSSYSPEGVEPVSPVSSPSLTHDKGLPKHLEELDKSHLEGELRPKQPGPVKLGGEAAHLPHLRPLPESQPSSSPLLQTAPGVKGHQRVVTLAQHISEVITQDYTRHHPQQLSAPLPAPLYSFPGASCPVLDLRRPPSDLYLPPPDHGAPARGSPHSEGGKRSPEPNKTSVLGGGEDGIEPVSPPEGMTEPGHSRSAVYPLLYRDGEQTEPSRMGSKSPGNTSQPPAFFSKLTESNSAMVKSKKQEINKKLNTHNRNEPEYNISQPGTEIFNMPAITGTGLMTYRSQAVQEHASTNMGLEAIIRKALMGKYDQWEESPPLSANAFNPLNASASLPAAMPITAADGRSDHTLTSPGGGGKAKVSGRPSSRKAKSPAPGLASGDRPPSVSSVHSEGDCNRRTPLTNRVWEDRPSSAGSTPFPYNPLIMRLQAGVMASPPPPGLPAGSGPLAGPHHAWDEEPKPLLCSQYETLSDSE
For series [2], the target named is T1, Protein deacetylase HDAC6 (Homo sapiens, UniProt Q9UBN7).
T1 sequence (Q9UBN7 whole entry): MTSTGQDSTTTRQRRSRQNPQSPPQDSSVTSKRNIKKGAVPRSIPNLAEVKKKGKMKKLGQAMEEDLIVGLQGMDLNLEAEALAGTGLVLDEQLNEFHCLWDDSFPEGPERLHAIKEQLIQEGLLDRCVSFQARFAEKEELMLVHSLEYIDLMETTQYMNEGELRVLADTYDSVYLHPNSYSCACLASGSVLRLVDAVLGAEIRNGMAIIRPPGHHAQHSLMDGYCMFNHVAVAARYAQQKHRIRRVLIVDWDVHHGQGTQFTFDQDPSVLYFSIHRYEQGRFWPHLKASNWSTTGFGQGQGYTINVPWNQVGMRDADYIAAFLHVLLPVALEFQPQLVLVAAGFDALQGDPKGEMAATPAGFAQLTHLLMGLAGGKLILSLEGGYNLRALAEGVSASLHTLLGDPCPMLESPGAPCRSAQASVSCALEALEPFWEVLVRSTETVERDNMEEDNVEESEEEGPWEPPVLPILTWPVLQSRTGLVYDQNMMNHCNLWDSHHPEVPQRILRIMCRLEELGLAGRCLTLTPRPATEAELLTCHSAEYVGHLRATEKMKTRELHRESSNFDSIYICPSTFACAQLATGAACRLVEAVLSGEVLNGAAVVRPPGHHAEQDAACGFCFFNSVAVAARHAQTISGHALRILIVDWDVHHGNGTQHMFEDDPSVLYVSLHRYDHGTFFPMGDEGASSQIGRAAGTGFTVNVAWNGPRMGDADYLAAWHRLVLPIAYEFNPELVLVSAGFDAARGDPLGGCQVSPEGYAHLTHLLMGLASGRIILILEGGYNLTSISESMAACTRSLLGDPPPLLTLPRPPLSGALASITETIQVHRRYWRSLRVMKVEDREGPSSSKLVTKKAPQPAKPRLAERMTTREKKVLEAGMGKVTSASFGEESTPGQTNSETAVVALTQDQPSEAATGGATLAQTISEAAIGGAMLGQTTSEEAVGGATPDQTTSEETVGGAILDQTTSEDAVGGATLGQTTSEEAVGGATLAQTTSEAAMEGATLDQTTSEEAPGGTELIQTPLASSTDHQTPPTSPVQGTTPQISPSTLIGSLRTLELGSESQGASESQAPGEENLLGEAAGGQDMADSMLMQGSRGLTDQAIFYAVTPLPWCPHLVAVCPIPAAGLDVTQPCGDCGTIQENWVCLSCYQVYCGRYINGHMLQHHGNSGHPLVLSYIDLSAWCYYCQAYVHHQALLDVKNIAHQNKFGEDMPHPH
As to the kind of experiment: Inhibition of recombinant N-terminal GST-tagged human HDAC6 (1 to 1215 residues) expressed in Baculovirus infected insect cells using RHKK-Ac as substrate by fluorimetric assay.

Another series has as its target T2, Histone deacetylase 8 (Homo sapiens, UniProt Q9BY41).
T2 sequence (Q9BY41 whole entry): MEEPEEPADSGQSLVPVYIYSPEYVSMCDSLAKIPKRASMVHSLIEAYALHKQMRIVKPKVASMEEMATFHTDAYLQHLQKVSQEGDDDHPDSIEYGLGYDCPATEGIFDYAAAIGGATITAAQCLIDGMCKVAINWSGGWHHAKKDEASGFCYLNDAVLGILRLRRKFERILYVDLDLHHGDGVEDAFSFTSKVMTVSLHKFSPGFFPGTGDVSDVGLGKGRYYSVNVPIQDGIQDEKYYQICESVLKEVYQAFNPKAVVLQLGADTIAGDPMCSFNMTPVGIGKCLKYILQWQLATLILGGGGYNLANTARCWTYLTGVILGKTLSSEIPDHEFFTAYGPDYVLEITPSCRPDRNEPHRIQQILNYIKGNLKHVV
Briefly: Inhibition of recombinant C-terminal His-tagged human HDAC8 (1 to 377 residues) expressed in Baculovirus infected insect cells using RHK-K(Ac)-AMC as substrate by fluorimetric assay.

The target of another series is T3, Histone deacetylase 11 (Homo sapiens, UniProt Q96DB2).
T3 sequence (Q96DB2 whole entry): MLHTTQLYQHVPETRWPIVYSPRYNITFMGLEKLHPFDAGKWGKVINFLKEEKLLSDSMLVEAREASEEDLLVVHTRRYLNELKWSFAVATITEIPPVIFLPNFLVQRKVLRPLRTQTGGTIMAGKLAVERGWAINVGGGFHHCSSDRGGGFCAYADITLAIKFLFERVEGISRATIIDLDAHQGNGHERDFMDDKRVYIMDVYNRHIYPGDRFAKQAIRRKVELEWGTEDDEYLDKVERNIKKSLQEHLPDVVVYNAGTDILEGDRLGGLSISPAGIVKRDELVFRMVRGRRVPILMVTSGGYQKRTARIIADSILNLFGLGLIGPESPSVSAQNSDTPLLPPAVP
Briefly: Inhibition of recombinant C-terminal His-tagged human HDAC11 (1 to 347 residues) expressed in Baculovirus infected insect cells using RHKK-Ac as substrate by fluorimetric assay.

For series [3], the species on record is Homo sapiens. Briefly: Selectivity ratio of IC50 for recombinant full length C-terminal FLAG/His-tagged human HDAC1 (1 to 482 residues) to IC50 for recombinant N-terminal GST-tagged human HDAC6 (1 to 1215 residues).
For series [4], the species on record is Homo sapiens. As to the kind of experiment: Selectivity ratio of IC50 for human recombinant full length C-terminal His-tagged HDAC3 (1 to 428 residues)/N-terminal GST-tagged NCOR2 (395 to 489 residues) to IC50 for recombinant N-terminal GST-tagged human HDAC6 (1 to 1215 residues).
Series [5] in a line: Drug uptake in human A549 cells cytoplasm at 1 uM after 2 hrs by naphthalimide dye-based inverted light fluorescence confocal microscopic analysis. The format is ADME, subcellular. The note with it: a549, 2 h. The method in brief:
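A549 cells incubated 2 hours with compound at 1 µM; intracellular distribution imaged by confocal microscopy with 405 nm laser excitation, emission collected at 460–560 nm.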

Series [6] is described as follows: Drug uptake in human A549 cells lysosome at 1 uM after 2 hrs by naphthalimide/Lysotracker Deep Red dye-based inverted light fluorescence confocal microscopic analysis. The format is ADME, subcellular. The settings on record: a549, 2 h.
Series [7] in a line: Drug uptake in human A549 cells lysosome at 1 uM after 2 hrs by Lyso-tracker red-based inverted light fluorescence confocal microscopic analysis. The note with it: a549, 2 h.
In series [8] the target is T1, Protein deacetylase HDAC6. Briefly: Inhibition of human HDAC6 using (Z-(Ac)Lys-AMC) as substrate after 90 mins by fluorescence analysis.
The species named for series [9] is Homo sapiens. Briefly: Selectivity ratio of IC50 for human HDAC1 to IC50 for human HDAC6.

One may read the IC50 as the concentration at which inhibition is half-maximal. `O=C(CCCCCN1C(=O)c2cccc3cccc(c23)C1=O)NO` returned an IC50 with Kasumi 1 of 490 nM. Also, in the series with Danio rerio, the result was Active.

Turning to `O=C(CCCCCN1C(=O)c2cccc3c(Nc4ccccc4)ccc(c23)C1=O)NO`, the IC50 at Histone deacetylase 1 was 2380 nM; in [1] it was 470 nM; in series [2], 13 nM; at Histone deacetylase 8 it was 4090 nM; on Histone deacetylase 11, 190 nM; in the series on Kasumi 1 it was 280 nM. In addition, the results for the Ratio IC50 in the series listed under Homo sapiens [3] and in the series filed under Homo sapiens [4] were 183 and 36, respectively.

In the case of `O=C(CCCCCN1C(=O)c2cccc3c([N+](=O)[O-])ccc(c23)C1=O)NO`, the IC50 at Histone deacetylase 1 came to 630 nM; in series [1], 1620 nM; in [2], 5.7 nM; on Histone deacetylase 8 it was 620 nM; at Histone deacetylase 11, 1020 nM; with Kasumi 1, 570 nM. The figures for the Ratio IC50 in the series filed under Homo sapiens [3] and in the series listed under Homo sapiens [4] were 111 and 284, respectively.

Turning to `CC(/C=C/C(=O)NO)=C\[C@@H](C)C(=O)c1ccc(N(C)C)cc1`, the result in the series with Danio rerio was Active.

As to `Nc1ccccc1NC(=O)CCCCCN1C(=O)c2cccc3c(N4CCOCC4)ccc(c23)C1=O`, the IC50 on Histone deacetylase 1 is 430 nM; in [1] it was 290 nM; in series [2], > 10000 nM; on Histone deacetylase 8, > 10000 nM; at Histone deacetylase 11, 8120 nM; with Kasumi 1 it was 640 nM. Further, the Drug uptake entry in [5], in series [6] and in [7] was “Active” each time.

In series [8], `O=C(NO)c1ccc(CNC(=O)c2cc(Cn3c4ccccc4c4ccccc43)on2)cc1` displayed an IC50 of 0.61 nM. Besides, the Ratio IC50 in the series filed under Homo sapiens [9] was found to be 490.

On to `O=C(CCCCCN1C(=O)c2cccc3c(N4CCOCC4)ccc(c23)C1=O)NO`, for which the IC50 at Histone deacetylase 1 was found to be 1430 nM; in series [1], 320 nM; in [2] it was 12 nM; at Histone deacetylase 8 it was 1810 nM; on Histone deacetylase 11, 290 nM; in the series on Kasumi 1, 290 nM. The IC50 in [8] amounted to 12 nM. Moreover, the results for the Ratio IC50 in the series listed under Homo sapiens [3], in the series listed under Homo sapiens [4] and in the series listed under Homo sapiens [9] were 119, 27 and 120, respectively.

For the molecule `O=C(CCCCCN1C(=O)c2cccc3c(Nc4cccc(F)c4)ccc(c23)C1=O)NO`, the IC50 on Histone deacetylase 1 is 3060 nM; in [1], 550 nM; in series [2], 14 nM; at Histone deacetylase 8, 4070 nM; on Histone deacetylase 11, 210 nM; in the series with Kasumi 1, 320 nM. Besides, the Ratio IC50 in the series listed under Homo sapiens [3] was determined as 219; in the series listed under Homo sapiens [4], 39.

On to `Nc1ccccc1NC(=O)CCCCCN1C(=O)c2cccc3cccc(c23)C1=O`, for which the IC50 on Histone deacetylase 1 was 740 nM; in [1], 200 nM; in series [2] it was > 10000 nM; on Histone deacetylase 8, > 10000 nM; on Histone deacetylase 11, 9350 nM; with Kasumi 1 it was 1090 nM.

Consider `CN(Cc1ccccc1)c1ccc2c3c(cccc13)C(=O)N(CCCCCC(=O)NO)C2=O`, for which the IC50 on Histone deacetylase 1 is 2380 nM; in series [1], 700 nM; in [2] it was 9.7 nM; on Histone deacetylase 8 it was 1400 nM; at Histone deacetylase 11, 1220 nM; in the series on Kasumi 1, 810 nM. Moreover, the Ratio IC50 was determined as 245 in the series listed under Homo sapiens [3] and 72 in the series filed under Homo sapiens [4].
